The values below come from ChEMBL document CHEMBL3297709, “High affinity ligands and potent antagonists for the α1D-adrenergic receptor. Novel 3,8-disubstituted [1]benzothieno[3,2-d]pyrimidine derivatives” (Eur J Med Chem, 2014).

SMILES strings stand for the structures.

For experiment [1], the target named is T1, Alpha-1B adrenergic receptor (Rattus norvegicus) (UniProt P15823).
T1 sequence (whole entry): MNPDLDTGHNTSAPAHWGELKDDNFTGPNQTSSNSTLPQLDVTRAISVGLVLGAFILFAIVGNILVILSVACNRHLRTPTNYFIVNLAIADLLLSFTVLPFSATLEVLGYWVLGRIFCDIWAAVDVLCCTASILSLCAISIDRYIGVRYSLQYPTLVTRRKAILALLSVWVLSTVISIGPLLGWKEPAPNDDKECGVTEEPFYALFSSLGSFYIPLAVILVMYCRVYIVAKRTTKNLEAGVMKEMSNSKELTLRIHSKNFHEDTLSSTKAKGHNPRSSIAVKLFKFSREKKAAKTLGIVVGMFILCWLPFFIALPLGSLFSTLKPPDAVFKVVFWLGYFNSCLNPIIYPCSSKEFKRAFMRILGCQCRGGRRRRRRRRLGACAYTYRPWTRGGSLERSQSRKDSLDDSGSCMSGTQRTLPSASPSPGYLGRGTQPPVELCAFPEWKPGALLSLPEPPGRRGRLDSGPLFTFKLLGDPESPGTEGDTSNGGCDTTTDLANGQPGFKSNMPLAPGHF
Put plainly: Antagonist activity at alpha1B adrenoceptor in Wistar rat spleen assessed as phenylephrine induced contractions. The procedure, abridged: (§1)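 Wistar rat spleen strips under 1 g resting tension, equilibrated 2 h, with 4 µM (±)-propranolol to block β-adrenoceptors. Cumulative phenylephrine curves measured isometrically at 30 min intervals, first discarded, second as control. Antagonist incubated 30–60 min before repeat curve. pKb from ED50 dose ratio via pKb = log(DR-1) - log[B]; mean ± SE of 4–5 experiments.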

Experiment [2] has as its target T2, Alpha-1A adrenergic receptor (Rattus norvegicus) (UniProt P43140).
T2 sequence (whole entry): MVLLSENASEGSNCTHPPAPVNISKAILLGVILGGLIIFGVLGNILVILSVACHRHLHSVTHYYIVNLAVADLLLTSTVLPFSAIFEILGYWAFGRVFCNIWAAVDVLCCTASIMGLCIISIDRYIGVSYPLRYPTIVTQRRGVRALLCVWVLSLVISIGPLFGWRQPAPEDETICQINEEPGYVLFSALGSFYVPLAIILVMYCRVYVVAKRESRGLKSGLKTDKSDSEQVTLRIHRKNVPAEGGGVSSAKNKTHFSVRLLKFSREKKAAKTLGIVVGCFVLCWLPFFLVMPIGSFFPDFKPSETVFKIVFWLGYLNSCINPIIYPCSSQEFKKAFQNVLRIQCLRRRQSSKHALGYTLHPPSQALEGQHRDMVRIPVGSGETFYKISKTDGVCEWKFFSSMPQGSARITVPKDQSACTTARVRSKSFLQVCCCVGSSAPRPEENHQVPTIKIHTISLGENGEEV
Put plainly: Antagonist activity at alpha1A adrenoceptor in Wistar rat vas deferans assessed as decrease in noradrenaline induced contractions at 0.1 uM. Also on record: scale not given: the % may be the effect or the level left. In outline:
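Male Wistar rat (275-300 g) prostatic vas deferens in 20 mL organ bath, physiological salt solution, 37 °C, 5% CO2:95% O2, pH 7.4. Primed twice with 10 µM (-)-NA, 45 min wash/equilibration, then cumulative (-)-NA curve recorded isotonically. Antagonist incubated 30–60 min before repeat curve. pKb = log(DR-1) - log[B] from ED50 ratio; mean ± SE of 4–5 experiments.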

The target of experiment [3] is T1, Alpha-1B adrenergic receptor (Rattus norvegicus). Nature of the experiment: Antagonist activity at alpha1B adrenoceptor in Wistar rat spleen assessed as decrease in phenylephrine induced contractions at 0.1 uM. On the set-up: scale not given: the % may be the effect or the level left. In outline:
as §1

The target of experiment [4] is T3, Alpha-1A adrenergic receptor (Homo sapiens, UniProt P35348).
T3 sequence (P35348 whole entry): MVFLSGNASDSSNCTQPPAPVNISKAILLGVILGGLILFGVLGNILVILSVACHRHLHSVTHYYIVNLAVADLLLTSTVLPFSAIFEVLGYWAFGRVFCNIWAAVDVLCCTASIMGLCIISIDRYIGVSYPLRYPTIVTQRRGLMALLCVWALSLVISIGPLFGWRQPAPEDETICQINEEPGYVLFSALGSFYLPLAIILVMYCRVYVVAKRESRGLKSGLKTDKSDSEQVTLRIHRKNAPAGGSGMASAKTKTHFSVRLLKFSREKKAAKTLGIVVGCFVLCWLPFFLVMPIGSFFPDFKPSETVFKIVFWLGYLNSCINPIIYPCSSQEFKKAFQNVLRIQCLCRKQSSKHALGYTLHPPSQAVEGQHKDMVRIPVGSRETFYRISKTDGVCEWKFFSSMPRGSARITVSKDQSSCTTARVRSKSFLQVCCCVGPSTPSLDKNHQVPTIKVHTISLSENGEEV
Nature of the experiment: Displacement of [125I]BE2254 from human alpha1a receptor expressed in HEK293 cells. The class given is cell-based. The procedure, abridged:
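Membranes from HEK293 cells stably transfected with human α1A, α1B or α1D receptor cDNA, selected under 400 µg/mL geneticin. Competition against 50 pM [125I]BE2254; nonspecific binding defined with 10 µM phentolamine. Curves fitted by nonlinear regression. Mean ± SE of three experiments run in duplicate.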

As a reminder, the pKb is the Kb on a negative log10 scale, so that one unit is a factor of ten. In general, Ki refers to a dissociation constant, usually derived from enzyme kinetics or from competition with a known ligand. For the compound `COc1ccccc1N1CCN(CCn2c(=O)[nH]c3c(sc4ccc(NC(=O)CCCC(=O)N(C)Cc5ccccc5)cc43)c2=O)CC1`, in experiment [1], the pKb stood at 7.77. Further, the Activity is 90% in experiment [2] and 100% in experiment [3]. The same compound showed an inhibitory constant (Ki) in experiment [4] of 0.933 nM.

Consider `COc1ccccc1N1CCN(CCn2c(=O)[nH]c3c(sc4ccc(NC(=O)CCCC(=O)NCc5ccccc5)cc43)c2=O)CC1`, for which the negative-log Kb (pKb) in experiment [1] was 7.94. The Activity in experiment [2] and in experiment [3] was 100% in each case. This compound also had a Ki in experiment [4] of 0.324 nM.
